According to ChEMBL document CHEMBL5346864, “Identification of L. infantum trypanothione synthetase inhibitors with leishmanicidal activity from a (non-biased) in-house chemical library” (Eur J Med Chem, 2022):
Calls of active or inactive are those of the source. No cut-off for these calls is given here.

Experiments:
Leishmania infantum [1] = test: Leishmanicidal activity against Leishmania infantum axenic amastigotes (MCAN/ES/89/IPZ229/1/89) assessed as inhibition of parasite proliferation measured after 24 hrs by resazurin dye based fluorescence analysis; assay type: functional, organism-based; details: MCAN/ES/89/IPZ229/1/89, 24 h
Procedure, shortened: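 L. infantum MCAN/ES/89/IPZ229/1/89 axenic amastigotes (M199-based medium, pH 5.4, 37 °C) from log cultures seeded at 10^6/mL and treated 24 h at 37 °C. Resazurin added for a further 24 h; fluorescence read at ex 560/em 590 nm, normalized to vehicle, EC50 from two-parameter fit; triplicate in three independent experiments.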

[2] = Cytotoxicity against human HepG2 cells assessed as reduction in cell proliferation measured after 72 hrs by crystal violet staining based analysis; assay type: toxicity
Leishmania infantum [3] = test: Increase in the intracellular superoxide radical concentration in Leishmania infantum axenic amastigotes at 1 uM incubated for 2 hrs by DHE-derived flow cytometry; assay type: functional, cell-based
Leishmania infantum [4] = test: Anti-leishmanial activity against GFP-expressing Leishmania infantum axenic amastigotes infected in human THP-1 cells assessed as reduction in live intracellular GFP+ amastigotes measured after 72 hrs by fluorescence based analysis; assay type: functional, organism-based; details: THP-1, 72 h
Procedure, shortened: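 THP-1 monocytes differentiated 24 h with 100 ng/mL PMA, infected 24 h with GFP-expressing L. infantum axenic amastigotes (5 × 10^6/mL), non-internalized parasites removed by washes and a 24 h horse-serum challenge. Treatment for 72 h at 37 °C in RPMI with 10% horse serum. SDS lysis; live (propidium iodide-negative) GFP+ amastigotes counted by flow cytometry, normalized to vehicle, EC50 by two-parameter fit; three independent experiments.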

Leishmania infantum [5] = test: Induction of plasma membrane depolarization in Leishmania infantum axenic amastigotes at 1 uM incubated for 2 hrs by DiBAC4(3)-derived flow cytometry
[6] = Selectivity index, ratio of CC50 for cytotoxicity against human HepG2 cells to EC50 for Anti-Leishmanial activity against GFP-expressing Leishmania infantum axenic amastigotes infected in human THP-1 cells; assay type: toxicity, cell-based; details: read-out: Ratio CC50/EC50
[7] = Inhibition of N-terminal His6-tagged recombinant Leishmania infantum promastigotes (MCAN/ES/89/IPZ229/1/89) TryS expressed in Escherichia coli BL21(DE3) Rossetta by BIOMOL Green reagent based assay
Procedure, shortened: (§1)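 Recombinant His-LiTryS at 25 nM final, 100 mM HEPES pH 8, 0.5 mM EDTA, 10 mM MgCl2, 100 µM DTT, 2% DMSO, 37 °C, 30 min. Saturating substrates: 150 µM ATP, 100 µM GSH, 2 mM Spd or 500 µM GspdSH. […] Phosphate via BIOMOL Green, A650; 6-point curves, triplicate, three experiments.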

Leishmania infantum [8] = test: Induction of mitochondrial inner membrane depolarization in Leishmania infantum axenic amastigotes at 5 uM incubated for 2 hrs by TMRM-derived flow cytometry
[9] = (§2) Competitive inhibition of N-terminal His6-tagged recombinant Leishmania infantum promastigotes (MCAN/ES/89/IPZ229/1/89) TryS expressed in Escherichia coli BL21(DE3) Rossetta with fixed concentration of ATP and GSH and varying concentrations of GspdSH as substrate measured after 30 mins by Lineweaver-Burk double-reciprocal plot analysis
Procedure, shortened: (§3)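 Recombinant His-tagged LiTryS (62.5 nM added to start) in 100 mM HEPES pH 8, 50 µL, 37 °C, 30 min; phosphate read with BIOMOL Green at 650 nm. Four inhibitor concentrations crossed with four varied substrate levels, no enzyme preincubation. […] Lineweaver-Burk analysis, three experiments.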

[10] = (§4) Inhibition of N-terminal His6-tagged recombinant Leishmania infantum promastigotes (MCAN/ES/89/IPZ229/1/89) TryS expressed in Escherichia coli BL21(DE3) Rossetta using saturating concentrations of ATP and GSH and Km concentration of GspdSH as substrate measured after 30 mins by BIOMOL Green reagent based assay
[11] = as §2, with “Spd” for “ATP”, “ATP” for “GspdSH”; procedure, shortened: as §3
[12] = Inhibition of N-terminal His6-tagged recombinant Leishmania infantum promastigotes (MCAN/ES/89/IPZ229/1/89) TryS expressed in Escherichia coli BL21(DE3) Rossetta using saturating concentrations of ATP, GSH and GspdSH as substrate measured after 30 mins by BIOMOL Green reagent based assay; procedure, shortened: as §1
[13] = Inhibition of N-terminal His6-tagged recombinant Leishmania infantum promastigotes (MCAN/ES/89/IPZ229/1/89) TryS expressed in Escherichia coli BL21(DE3) Rossetta using saturating concentrations of ATP, GSH and Spd as substrate measured after 30 mins by BIOMOL Green reagent based assay; procedure, shortened: as §1
[14] = as §4, with “Spd” for “GSH”, “GSH” for “GspdSH”
[15] = as §4, with “Spd” for “GspdSH”
[16] = as §4, with “GSH” for “ATP”, “Spd” for “GSH”, “ATP” for “GspdSH”
[17] = as §2, with “Mixed” for “Competitive”; procedure, shortened: as §3

Q: With `CCCCCCCCCCCCCCCCOP(=O)([O-])OCC[N+](C)(C)C` [MILTEFOSINE] as the molecule, how does the EC50 (Leishmania infantum [1]) read?
A: 0.5 µM

Q: What about the CC50 at 72 h [2] of the same molecule?
A: > 75 µM

Q: What about the Activity (Leishmania infantum [3]) of the same molecule?
A: Active

Q: What about the EC50 (Leishmania infantum [4]) of the same molecule?
A: 0.7 µM

Q: What about the Activity (Leishmania infantum [5]) of the same molecule?
A: Active

Q: And the selectivity ratio [6]?
A: > 107

Q: What about the IC50 [7] of the same molecule?
A: 45.6 µM

Q: What about the Activity (Leishmania infantum [8]) of the same molecule?
A: Active

Q: With `NCCCCc1cn(-c2ccc(-c3nc(-c4ccc(Oc5ccccc5)cc4)c(-c4ccccc4)s3)c(OCCN3CCNC3=O)c2)nn1` as the molecule, how does the EC50 (Leishmania infantum [1]) read?
A: 21.5 µM

Q: And the Ki [9]?
A: 3.9 µM

Q: What about the IC50 [10] of the same molecule?
A: 10.7 µM

Q: And the CC50 at 72 h [2]?
A: 15.9 µM

Q: And the Ki [11]?
A: 5.4 µM

Q: And the IC50 [12]?
A: 16.2 µM

Q: What about the EC50 (Leishmania infantum [4]) of the same molecule?
A: 13.5 µM

Q: And the IC50 [13]?
A: 14.8 µM

Q: And the selectivity ratio [6]?
A: 1.2

Q: What about the IC50 [14] of the same molecule?
A: 14.2 µM

Q: And the IC50 [15]?
A: 10.9 µM

Q: And the IC50 [16]?
A: 8.7 µM

Q: Which EC50 (Leishmania infantum [1]) does the source give for `CCCCCCCCCCCCCCCOc1cc(C[N+](C)(C)C2CCCC2)ccc1OCCCCCCCCCCCCCC` here?
A: > 75 µM

Q: And the IC50 [10]?
A: 6 µM

Q: And the IC50 [12]?
A: 7.5 µM

Q: And the IC50 [13]?
A: 9.8 µM

Q: What about the IC50 [14] of the same molecule?
A: 8.7 µM

Q: And the IC50 [15]?
A: 8.4 µM

Q: And the IC50 [16]?
A: 8.9 µM

Q: Which EC50 (Leishmania infantum [1]) does the source give for `O=C(O[C@@H]1OC[C@@H](OC(=O)c2ccc(O)c(O)c2O)[C@@H](OC(=O)c2ccc(O)c(O)c2O)[C@H]1OC(=O)c1ccc(O)c(O)c1O)c1ccc(O)c(O)c1O` here?
A: 47.6 µM

Q: And the IC50 [10]?
A: 5.1 µM

Q: And the IC50 [12]?
A: 5.9 µM

Q: And the IC50 [13]?
A: 5.4 µM

Q: And the IC50 [14]?
A: 6.7 µM

Q: What about the IC50 [15] of the same molecule?
A: 4.7 µM

Q: What about the IC50 [16] of the same molecule?
A: 7.1 µM

Q: Which results are given for `CCCCCCCCCCCCCCOc1ccc(C[N+](C)(C)C2CCCC2)cc1OC`?
A: EC50 (Leishmania infantum [1]): 0.4 µM; IC50 [10]: 3.8 µM; CC50 at 72 h [2]: 21.3 µM; Activity (Leishmania infantum [3]): Active; IC50 [12]: 7.1 µM; EC50 (Leishmania infantum [4]): 0.6 µM; IC50 [13]: 7.9 µM; Activity (Leishmania infantum [5]): Active; selectivity ratio [6]: 35.5; IC50 [14]: 7.8 µM; Activity (Leishmania infantum [8]): Active; IC50 [15]: 5.5 µM; IC50 [16]: 7.3 µM

Q: For `CCCCCCCCCCCC(=O)NC(COC(=O)c1ccc(OCCN)c(OCCN)c1)COC(=O)c1cc(OCCN)c(OCCN)c(OCCN)c1` (stereo unspecified), which EC50 (Leishmania infantum [1]) is on record?
A: 7.3 µM

Q: And the Ki [9]?
A: 2.6 µM

Q: What about the IC50 [10] of the same molecule?
A: 4.9 µM

Q: And the CC50 at 72 h [2]?
A: > 75 µM

Q: What about the IC50 [12] of the same molecule?
A: 7.2 µM

Q: What about the EC50 (Leishmania infantum [4]) of the same molecule?
A: 17.9 µM

Q: What about the IC50 [13] of the same molecule?
A: 14.8 µM

Q: And the selectivity ratio [6]?
A: > 4.2

Q: And the IC50 [14]?
A: 14.6 µM

Q: What about the IC50 [15] of the same molecule?
A: 9.9 µM

Q: And the IC50 [16]?
A: 13.4 µM

Q: For `O=C(OC[C@H]1O[C@H](O[C@H]2O[C@H](COC(=O)c3cc(O)c(O)c(O)c3)[C@@H](OC(=O)c3cc(O)c(O)c(O)c3)[C@H](OC(=O)c3cc(O)c(O)c(O)c3)[C@H]2OC(=O)c2cc(O)c(O)c(O)c2)[C@H](OC(=O)c2cc(O)c(O)c(O)c2)[C@@H](OC(=O)c2cc(O)c(O)c(O)c2)[C@@H]1OC(=O)c1cc(O)c(O)c(O)c1)c1cc(O)c(O)c(O)c1`, which EC50 (Leishmania infantum [1]) is on record?
A: 43.7 µM

Q: What about the Ki [17] of the same molecule?
A: 0.8 µM

Q: What about the IC50 [10] of the same molecule?
A: 2 µM

Q: What about the IC50 [12] of the same molecule?
A: 2.2 µM

Q: And the IC50 [13]?
A: 4.4 µM

Q: And the IC50 [14]?
A: 5.4 µM

Q: And the IC50 [15]?
A: 5.6 µM

Q: What about the IC50 [16] of the same molecule?
A: 5.4 µM
